Laboratory results published in article PMC11375721 (ACS Omega, 2024).

Columns and labels:
[1] = test system: A549-PDL1 cells; experiment: Cellular uptake and internalization; assay type: cell-based
Outline: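 A549 cells stably transfected with PD-L1 by lentiviral infection, grown in RPMI-1640 with 15% FBS at 37 °C, 5% CO2. Cells were incubated with in vitro ligated [18F]Tz-TCO-antibody for 30, 60, 120 and 180 min at 37 °C, then washed twice in ice-cold PBS. Surface activity was stripped with glycine HCl (1 mol/L, pH 2.2) for 10 min at 37 °C. The lysate gave the internalized fraction; washes plus lysate gave total uptake, γ-counted. Three experiments, each in triplicate.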

[2] = molecular target: PD-L1 (Homo sapiens, UniProt Q9NZQ7); experiment: Saturation binding on A549-PDL1 cells; conditions: 37 °C, 1 h
Outline: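 Antibody-TCO was ligated with [18F]Tz in PBS (pH 7) at room temperature, and the purified conjugate was added at 0.08–10 nM to A549-PDL1 cells (2 × 10^5/well) for 1 h at 37 °C. Nonspecific binding used 100-fold excess unlabeled antibody added 1 h beforehand. Cell-bound activity was γ-counted. Each condition was run in triplicate, and Kd came from one-site specific-binding nonlinear regression.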

[3] = test system: A549-PDL1 xenografts; experiment: In vivo pretargeting biodistribution; set-up: species or system mice; conditions: 1 h after [^18F]PEG12-Tz, n = 3
Outline: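 Male BALB/c nude mice (4–6 weeks, 13–18 g) received 5 × 10^6 A549-PDL1 and A549 cells in PBS subcutaneously behind the right armpit and were used once tumors reached 5–10 mm. Durvalumab-TCO or atezolizumab-TCO (300 μg in 150 μL PBS) was given i.v. by tail vein. After 24, 48 or 72 h, [18F]PEG12-Tz (1.85 MBq) was given i.v. Mice were killed 1 h later, and organs were weighed, γ-counted and expressed as %ID/g; n = 3. Controls: radioligand alone; blocking by co-injection of 50-fold molar excess atezolizumab plus 50 μg unlabeled tetrazine.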

[4] = test system: A549-PDL1 xenografts; experiment: Pretargeted micro-PET/CT imaging; assay type: in vivo, mice; conditions: for A549-PDL1 tumor uptake (PET): 1 h postinjection of [^18F]PEG12-Tz
[5] = Estimated human dosimetry
Outline: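 Male nude mice bearing A549-PDL1 xenografts were imaged by micro-PET/CT under 2–3% isoflurane on a heating pad, with OSEM reconstruction and %ID/g quantification. Pretargeted arm: atezolizumab-TCO 300 μg i.v., then 48 h later the 18F-tetrazine (3.7 MBq) i.v. Direct arm: [18F]Tz-TCO-atezolizumab 7.4 MBq/mouse i.v., imaged at 1, 2, 4, 6 and 8 h. Mouse data were extrapolated to human organ doses.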

Sequence of PD-L1 (Q9NZQ7 19-290): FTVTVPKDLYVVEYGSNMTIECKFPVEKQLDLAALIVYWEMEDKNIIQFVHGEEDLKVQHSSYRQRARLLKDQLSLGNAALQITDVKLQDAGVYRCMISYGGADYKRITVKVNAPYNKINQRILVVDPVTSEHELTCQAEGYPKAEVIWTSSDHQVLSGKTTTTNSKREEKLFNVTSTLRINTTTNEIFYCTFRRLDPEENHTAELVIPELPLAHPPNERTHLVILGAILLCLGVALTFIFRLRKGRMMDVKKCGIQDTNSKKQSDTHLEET

For “[^18F]Tz-TCO-atezolizumab: in vitro ligation product of [^18F]Tz with atezolizumab-TCO, directly labeled radioimmunoconjugate”, the cellular uptake ([1]; 30 min) was 3.76 % ID/10^6 cells, the cellular uptake ([1]; 180 min) was 9.85 % ID/10^6 cells and the internalization rate ([1]; 180 min) was 98.1%. The Kd [2] was 1.38 nM.
In the case of “[^18F]Tz-TCO-durvalumab: in vitro ligation product of [^18F]Tz with durvalumab-TCO”, the cellular uptake ([1]; 30 min) is reported as 5.13 % ID/10^6 cells, the cellular uptake ([1]; 180 min) is reported as 8.40 % ID/10^6 cells and the internalization rate ([1]; 180 min) is reported as 73.2%. The Kd [2] was 2.39 nM.
With “atezolizumab pretargeted: pretargeting pair: atezolizumab-TCO injected first, [^18F]PEG12-Tz 24-72 h later, ligated in vivo” the A549-PDL1 tumor uptake ([3]; 24 h after antibody-TCO 300 μg) was 1.16 ± 0.06 % ID/g, the blood uptake ([3]; 24 h after antibody-TCO 300 μg) was 1.72 ± 0.09 % ID/g and the bone uptake ([3]; 24 h after antibody-TCO 300 μg) was 0.38 ± 0.07 % ID/g. The brain uptake ([3]; 24 h after antibody-TCO 300 μg) was 0.06 ± 0.01 % ID/g, the gall bladder uptake ([3]; 24 h after antibody-TCO 300 μg) was 0.94 ± 0.11 % ID/g and the heart uptake ([3]; 24 h after antibody-TCO 300 μg) was 0.93 ± 0.05 % ID/g. For the same substance, the intestine uptake ([3]; 24 h after antibody-TCO 300 μg) was 0.51 ± 0.12 % ID/g, the kidney uptake ([3]; 24 h after antibody-TCO 300 μg) was 2.04 ± 0.09 % ID/g and the liver uptake ([3]; 24 h after antibody-TCO 300 μg) was 0.87 ± 0.08 % ID/g. It also gave a lung uptake ([3]; 24 h after antibody-TCO 300 μg) of 1.78 ± 0.34 % ID/g, a muscle uptake ([3]; 24 h after antibody-TCO 300 μg) of 0.26 ± 0.04 % ID/g and a spleen uptake ([3]; 24 h after antibody-TCO 300 μg) of 0.71 ± 0.04 % ID/g. The stomach uptake ([3]; 24 h after antibody-TCO 300 μg) was 0.40 ± 0.16 % ID/g, the A549-PDL1 tumor uptake ([3]; 48 h after antibody-TCO 300 μg) was 1.65 ± 0.29 % ID/g and the blood uptake ([3]; 48 h after antibody-TCO 300 μg) was 1.86 ± 0.15 % ID/g. The bone uptake ([3]; 48 h after antibody-TCO 300 μg) was 0.28 ± 0.02 % ID/g, the brain uptake ([3]; 48 h after antibody-TCO 300 μg) was 0.05 ± 0.01 % ID/g and the gall bladder uptake ([3]; 48 h after antibody-TCO 300 μg) was 0.94 ± 0.24 % ID/g. For the same substance, the heart uptake ([3]; 48 h after antibody-TCO 300 μg) was 1.02 ± 0.14 % ID/g, the intestine uptake ([3]; 48 h after antibody-TCO 300 μg) was 0.62 ± 0.22 % ID/g and the kidney uptake ([3]; 48 h after antibody-TCO 300 μg) was 2.82 ± 0.52 % ID/g. The liver uptake ([3]; 48 h after antibody-TCO 300 μg) was 0.96 ± 0.18 % ID/g, the lung uptake ([3]; 48 h after antibody-TCO 300 μg) was 1.65 ± 0.11 % ID/g and the muscle uptake ([3]; 48 h after antibody-TCO 300 μg) was 0.31 ± 0.08 % ID/g. It also gave a spleen uptake ([3]; 48 h after antibody-TCO 300 μg) of 0.71 ± 0.12 % ID/g, a stomach uptake ([3]; 48 h after antibody-TCO 300 μg) of 0.37 ± 0.06 % ID/g and an A549-PDL1 tumor uptake ([3]; 72 h after antibody-TCO 300 μg) of 0.90 ± 0.23 % ID/g. For the same substance, the blood uptake ([3]; 72 h after antibody-TCO 300 μg) was 1.48 ± 0.50 % ID/g, the bone uptake ([3]; 72 h after antibody-TCO 300 μg) was 0.38 ± 0.03 % ID/g and the brain uptake ([3]; 72 h after antibody-TCO 300 μg) was 0.05 ± 0.01 % ID/g. It also gave a gall bladder uptake ([3]; 72 h after antibody-TCO 300 μg) of 0.63 ± 0.21 % ID/g, a heart uptake ([3]; 72 h after antibody-TCO 300 μg) of 0.74 ± 0.28 % ID/g and an intestine uptake ([3]; 72 h after antibody-TCO 300 μg) of 0.55 ± 0.15 % ID/g. It also gave a kidney uptake ([3]; 72 h after antibody-TCO 300 μg) of 2.22 ± 0.37 % ID/g, a liver uptake ([3]; 72 h after antibody-TCO 300 μg) of 0.71 ± 0.16 % ID/g and a lung uptake ([3]; 72 h after antibody-TCO 300 μg) of 0.92 ± 0.06 % ID/g. For the same substance, the muscle uptake ([3]; 72 h after antibody-TCO 300 μg) was 0.29 ± 0.06 % ID/g, the spleen uptake ([3]; 72 h after antibody-TCO 300 μg) was 0.81 ± 0.13 % ID/g and the stomach uptake ([3]; 72 h after antibody-TCO 300 μg) was 0.32 ± 0.11 % ID/g. For the same substance, the “A549-PDL1 tumor uptake (PET)” value ([4]; 24 h interval) was 0.79 ± 0.06 % ID/g, the “A549-PDL1 tumor uptake (PET)” value ([4]; 48 h interval) was 0.94 ± 0.16 % ID/g and the “A549-PDL1 tumor uptake (PET)” value ([4]; 72 h interval) was 0.41 ± 0.04 % ID/g. The “accumulation in A549-PDL1 tumors under blocking” value ([4]; co-injection of unmodified anti-PD-L1 antibody or unlabeled tetrazine) was “could be blocked”, the “lowering of total effective dose versus [^18F]Tz-TCO-atezolizumab” value ([5]; estimated human) was “over 7.5 fold” and the “effective internal radiation dose” value ([5]; for men, as printed in main text) was 1.15 × 10^–3 μSv/MBq.
